Reference: ChEMBL document CHEMBL3232847, “Discovery of 6-phenylpyrimido[4,5-b][1,4]oxazines as potent and selective acyl CoA:diacylglycerol acyltransferase 1 (DGAT1) inhibitors with in vivo efficacy in rodents” (J Med Chem, 2014)
Each block holds one compound with its values, some of them ahead of it. Calls of active or inactive are those of the source. The rule behind the calls is not given here.

What was measured:
[1] = AUC in CD1 mouse at 0.3 mg/kg, po; assay type: ADME, organism-based; set-up: dose 0.3 mg/kg, route oral; settings: plasma
[2] = target: T1, Sterol O-acyltransferase 1 (Homo sapiens, UniProt P35610); assay: Inhibition of human full-length flag-tagged ACAT1 expressed in baculovirus infected insect cells using [14C]palmitoyl CoA as substrate after 10 mins by scintillation counting
T1 sequence (P35610 whole entry): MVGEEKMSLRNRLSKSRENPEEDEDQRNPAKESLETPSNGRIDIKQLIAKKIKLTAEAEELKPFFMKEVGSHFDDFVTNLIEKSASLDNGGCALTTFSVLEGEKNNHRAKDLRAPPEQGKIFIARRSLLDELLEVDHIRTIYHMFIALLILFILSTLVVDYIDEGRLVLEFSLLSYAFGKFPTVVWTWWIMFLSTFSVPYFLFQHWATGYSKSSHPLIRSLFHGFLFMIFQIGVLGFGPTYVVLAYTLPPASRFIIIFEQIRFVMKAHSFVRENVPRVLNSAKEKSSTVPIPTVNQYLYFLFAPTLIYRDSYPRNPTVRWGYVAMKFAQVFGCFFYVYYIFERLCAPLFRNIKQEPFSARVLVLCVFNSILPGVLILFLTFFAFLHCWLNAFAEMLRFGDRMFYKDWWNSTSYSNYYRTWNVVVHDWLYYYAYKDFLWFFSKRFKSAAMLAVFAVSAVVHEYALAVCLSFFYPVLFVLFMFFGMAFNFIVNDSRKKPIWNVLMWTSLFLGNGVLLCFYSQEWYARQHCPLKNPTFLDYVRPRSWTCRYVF

[3] = Inhibition of rat small intestine microsomal MGAT by TLC technique in presence of monoacylglycerol and [14C] palmitoyl CoA; assay type: microsomes
[4] = Inhibition of mouse liver microsomal GPAT by TLC technique in presence of glycerol-3-phosphate and [14C] palmitoyl CoA
[5] = tested on: Mus musculus; assay: Reduction in plasma triglyceride level in po dosed C57BL/6J mouse compound treated 30 mins prior to olive oil administration measured 3 hrs post olive oil administration relative to vehicle-treated control; assay type: functional, organism-based
Method in brief: (§1)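 Animals received vehicle or compound by oral gavage, then olive oil (5 mL/kg) by oral gavage 30 min later. Plasma triglycerides were measured before dosing and 3 h after the oil. The read-out was the change in TG from pre-dose, compared with vehicle-treated animals.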

[6] = tested on: Mus musculus; assay: Reduction in plasma triglyceride level in C57BL/6J mouse at 0.1 mg/kg, po treated 30 mins prior to olive oil administration measured 3 hrs post olive oil administration relative to vehicle-treated control; assay type: functional; set-up: scale not given: the % may be the effect or the level left; method in brief: as §1
[7] = target: T2, Sterol O-acyltransferase 2 (Homo sapiens, UniProt O75908); assay: Inhibition of human full-length flag-tagged ACAT2 expressed in baculovirus infected insect cells using [14C]palmitoyl CoA as substrate after 10 mins by scintillation counting
T2 sequence (O75908 whole entry): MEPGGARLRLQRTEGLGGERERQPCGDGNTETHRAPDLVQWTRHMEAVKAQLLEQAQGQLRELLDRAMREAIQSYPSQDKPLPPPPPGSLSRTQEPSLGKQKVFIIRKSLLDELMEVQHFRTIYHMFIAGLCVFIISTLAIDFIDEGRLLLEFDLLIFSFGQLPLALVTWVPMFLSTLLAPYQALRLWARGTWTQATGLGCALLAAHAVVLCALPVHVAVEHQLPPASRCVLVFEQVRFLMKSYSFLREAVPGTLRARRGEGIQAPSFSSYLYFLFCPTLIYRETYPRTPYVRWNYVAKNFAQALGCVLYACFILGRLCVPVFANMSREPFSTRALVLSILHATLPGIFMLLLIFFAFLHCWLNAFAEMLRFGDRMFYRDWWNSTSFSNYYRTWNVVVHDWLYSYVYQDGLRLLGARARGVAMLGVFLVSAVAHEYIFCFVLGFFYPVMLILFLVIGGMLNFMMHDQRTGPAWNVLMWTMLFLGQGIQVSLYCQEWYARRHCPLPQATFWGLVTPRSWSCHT

[8] = target: Voltage-gated inwardly rectifying potassium channel KCNH2 (Homo sapiens, UniProt Q12809); assay: Inhibition of human ERG up to 5 uM by patch clamp assay
[9] = Half life in Sprague-Dawley rat at 0.7 mg/kg, iv; assay type: ADME, organism-based; set-up: dose 0.7 mg/kg, route intravenous; settings: in vivo
[10] = Volume of distribution at steady state in beagle dog at 0.2 mg/kg, iv; assay type: ADME, organism-based, Canis lupus familiaris; set-up: dose 0.2 mg/kg, route intravenous; settings: in vivo, read-out: Vdss
[11] = AUC in beagle dog at 2 mg/kg, po; assay type: ADME, organism-based, Canis lupus familiaris; set-up: dose 2 mg/kg, route oral; settings: plasma
[12] = Oral bioavailability in beagle dog at 2 mg/kg; assay type: ADME, organism-based, Canis lupus familiaris; settings: in vivo
[13] = Clearance in cynomolgus monkey at 0.5 mg/kg, iv; assay type: ADME, organism-based, Macaca fascicularis; set-up: dose 0.5 mg/kg, route intravenous; settings: in vivo
[14] = Half life in cynomolgus monkey at 0.5 mg/kg, iv; assay type: ADME, organism-based, Macaca fascicularis; set-up: dose 0.5 mg/kg, route intravenous; settings: in vivo
[15] = tested on: Cynomolgus monkey; assay: Toxicity in cynomolgus monkey assessed as elevation of ALT level at 10 to 30 mg/kg/day, po qd by 21-day multiple-dose toxicity study relative to control; assay type: organism-based, Macaca fascicularis; set-up: route oral; settings: in vivo
Method in brief: (§2)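 Cynomolgus monkeys were dosed po once daily at 10 and 30 mg/kg for 21 days. ALT and AST levels, QTc intervals, and clinical and histopathological findings were assessed, and plasma AUC was recorded for each dose.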

[16] = tested on: Cynomolgus monkey; assay: Toxicity in cynomolgus monkey assessed as elevation of AST level at 10 to 30 mg/kg/day, po qd by 21-day multiple-dose toxicity study relative to control; assay type: organism-based, Macaca fascicularis; set-up: route oral; settings: in vivo; method in brief: as §2
[17] = tested on: Cynomolgus monkey; assay: Toxicity in cynomolgus monkey assessed as elevation of change in histopathological parameters at 10 to 30 mg/kg/day, po qd by 21-day multiple-dose toxicity study relative to control; assay type: organism-based, Macaca fascicularis; set-up: route oral; settings: in vivo; method in brief: as §2
[18] = Half life in Sprague-Dawley rat at 1 mg/kg, iv; assay type: ADME, organism-based; set-up: dose 1 mg/kg, route intravenous; settings: in vivo
[19] = Oral bioavailability in Sprague-Dawley rat at 2 mg/kg; assay type: ADME, organism-based; settings: in vivo
[20] = Half life in beagle dog at 0.5 mg/kg, iv; assay type: ADME, organism-based, Canis lupus familiaris; set-up: dose 0.5 mg/kg, route intravenous; settings: in vivo
[21] = AUC in beagle dog at 5 mg/kg, po; assay type: ADME, organism-based, Canis lupus familiaris; set-up: dose 5 mg/kg, route oral; settings: plasma
[22] = Oral bioavailability in beagle dog at 5 mg/kg; assay type: ADME, organism-based, Canis lupus familiaris; settings: in vivo
[23] = Half life in rhesus monkey at 0.2 mg/kg, iv; assay type: ADME, organism-based, Macaca mulatta; set-up: dose 0.2 mg/kg, route intravenous; settings: in vivo
[24] = tested on: Rattus norvegicus; assay: Reduction in plasma triglyceride level in Sprague-Dawley rat at 0.3 mg/kg, po treated 30 mins prior to olive oil administration measured 3 hrs post olive oil administration relative to vehicle-treated control; assay type: functional; set-up: scale not given: the % may be the effect or the level left; method in brief: as §1
[25] = tested on: Rattus norvegicus; assay: Reduction in plasma triglyceride level in Sprague-Dawley rat at 1 mg/kg, po treated 30 mins prior to olive oil administration measured 3 hrs post olive oil administration relative to vehicle-treated control; assay type: functional; set-up: scale not given: the % may be the effect or the level left; method in brief: as §1
[26] = tested on: Rattus norvegicus; assay: Toxicity in Sprague-Dawley rat assessed as change in clinical parameters at 30 mg/kg, po by 14-day multiple-dose toxicity study; assay type: organism-based; set-up: dose 30 mg/kg, route oral; settings: in vivo
Method in brief: (§3)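 Sprague−Dawley rats were dosed po once daily for 14 days. Clinical and histopathological findings were assessed, and plasma AUC was recorded for each dose.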

[27] = tested on: Rattus norvegicus; assay: Toxicity in Sprague-Dawley rat assessed as change in histopathological parameters at 30 mg/kg, po by 14-day multiple-dose toxicity study; assay type: organism-based; set-up: dose 30 mg/kg, route oral; settings: in vivo; method in brief: as §3
[28] = Drug metabolism in cynomolgus monkey liver S9 fraction assessed as 2-hydroxy compound formation by MS/MS analysis; assay type: ADME, subcellular, Macaca fascicularis
[29] = target: T3, Sterol O-acyltransferase 2 (Homo sapiens) (UniProt O75908); assay: Inhibition of human full-length flag-tagged ACAT2 expressed in baculovirus infected insect cells using [14C]palmitoyl CoA as substrate up to 10 uM after 10 mins by scintillation counting
T3 sequence (whole entry): T2 sequence (O75908 whole entry)

Chain of Voltage-gated inwardly rectifying potassium channel KCNH2 (Q12809 whole entry): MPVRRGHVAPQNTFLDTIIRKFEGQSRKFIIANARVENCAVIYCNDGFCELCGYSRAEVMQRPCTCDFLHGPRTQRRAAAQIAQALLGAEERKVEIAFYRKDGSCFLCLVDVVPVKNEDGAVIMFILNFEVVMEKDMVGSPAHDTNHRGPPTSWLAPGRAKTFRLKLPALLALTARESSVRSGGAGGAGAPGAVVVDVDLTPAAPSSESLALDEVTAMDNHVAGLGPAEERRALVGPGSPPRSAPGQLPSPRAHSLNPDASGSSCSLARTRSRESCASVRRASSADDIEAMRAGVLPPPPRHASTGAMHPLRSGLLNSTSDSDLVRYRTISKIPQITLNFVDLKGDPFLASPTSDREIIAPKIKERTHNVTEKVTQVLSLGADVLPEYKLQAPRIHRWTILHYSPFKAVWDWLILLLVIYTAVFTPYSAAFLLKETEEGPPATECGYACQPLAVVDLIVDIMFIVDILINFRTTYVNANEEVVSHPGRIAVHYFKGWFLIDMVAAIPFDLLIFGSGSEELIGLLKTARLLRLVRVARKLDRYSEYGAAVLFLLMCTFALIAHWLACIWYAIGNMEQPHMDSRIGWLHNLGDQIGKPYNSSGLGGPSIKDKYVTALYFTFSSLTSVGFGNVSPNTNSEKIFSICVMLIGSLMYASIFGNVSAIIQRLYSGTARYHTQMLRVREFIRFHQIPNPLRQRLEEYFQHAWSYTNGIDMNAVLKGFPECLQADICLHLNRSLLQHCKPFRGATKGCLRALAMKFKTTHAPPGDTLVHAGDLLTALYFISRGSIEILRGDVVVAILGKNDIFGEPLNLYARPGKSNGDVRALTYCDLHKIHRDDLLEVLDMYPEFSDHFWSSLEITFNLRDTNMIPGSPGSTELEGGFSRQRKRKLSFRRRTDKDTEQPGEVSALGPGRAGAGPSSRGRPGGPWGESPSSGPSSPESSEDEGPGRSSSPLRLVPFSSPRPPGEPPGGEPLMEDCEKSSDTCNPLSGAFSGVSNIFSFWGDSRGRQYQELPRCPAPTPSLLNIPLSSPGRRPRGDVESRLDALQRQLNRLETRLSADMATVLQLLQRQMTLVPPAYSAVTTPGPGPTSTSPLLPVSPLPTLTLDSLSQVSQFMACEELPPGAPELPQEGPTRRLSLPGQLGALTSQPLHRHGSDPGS

AUC [1]: 341 ng·h/mL
IC50 [2]: > 10 µM
IC50 [3]: > 10 µM
IC50 [4]: > 10 µM
IC50 [7]: > 10 µM
half-life [9]: 222 min
Vd [10]: 0.21 L/kg
AUC [11]: 3180 ng·h/mL
bioavailability [12]: 22%
clearance [13]: 0.333 mL/min/kg
half-life [14]: 924 min
SMILES: CC1(C)Oc2nc(C(F)(F)F)nc(N)c2N=C1c1ccc2c(c1)CC[C@]21CC[C@@H](CC(=O)O)CC1
Activity [5]: Dose-dependent effect
Activity [6]: 99.7%
inhibition (INH) [8]: Not Active
Activity [15]: Non-toxic
Activity [16]: Non-toxic
Activity [17]: Non-toxic

half-life [18]: 102 min
bioavailability [19]: 30%
half-life [20]: 144 min
AUC [21]: 4720 ng·h/mL
bioavailability [22]: 64%
half-life [23]: 108 min
Drug metabolism [28]: metabolite_detected
inhibition [29]: inactive
SMILES: CC1(C)Oc2ncnc(N)c2N=C1c1ccc([C@H]2CC[C@H](CC(=O)O)CC2)cc1
Activity [24]: 88%
Activity [25]: 110%
Activity [26]: Non-toxic
Activity [27]: Non-toxic
